Source: ChEMBL document CHEMBL3616464, “One-pot synthesis of podophyllotoxin-thiourea congeners by employing NH₂SO₃H/NaI: Anticancer activity, DNA topoisomerase-II inhibition, and apoptosis inducing agents” (Bioorg Med Chem Lett, 2015)
pIC50: −log10 of the molar value. Active and inactive are the calls of the source. No cut-off for these calls is given here.

Assays:
[1] = system: DU-145; assay: Cell cycle arrest in human DU145 cells assessed as accumulation at G2/M phase at 500 nM after 48 hrs by propidium iodide staining (reference value: 22.5%); assay type: functional
[2] = system: DU-145; assay: Induction of apoptosis in human DU145 cells assessed as reduction of cell population at 500 nM after 48 hrs by phase-contrast microscopic analysis; assay type: functional, cell-based
In short: (§1)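 DU-145 cells treated with 125, 250 or 500 nM for 48 h. Morphology (chromatin condensation, nuclear fragmentation, membrane blebbing, apoptotic bodies) examined under phase-contrast light microscope and compared with untreated control.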

[3] = system: DU-145; assay: Induction of apoptosis in human DU145 cells assessed as condensed chromatin at 500 nM after 48 hrs using acridine orange and ethidium bromide staining by fluorescence microscopic analysis; assay type: functional, cell-based
In short: (§2)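 DU-145 cells treated with 125, 250 or 500 nM for 48 h, then stained with acridine orange/ethidium bromide. Nuclear and chromatin morphology scored by fluorescence microscopy. Live cells appear green and late apoptotic nuclei red with EB. Untreated cells serve as control.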

[4] = system: DU-145; assay: Induction of apoptosis in human DU145 cells assessed as irregular distribution of chromatin at 250 nM after 48 hrs using acridine orange and ethidium bromide staining by fluorescence microscopic analysis; assay type: functional, cell-based; in short: as §2
[5] = system: DU-145; assay: Induction of apoptosis in human DU145 cells assessed as early apoptotic cells at 500 nM after 48 hrs using Annexin-V and propidium iodide staining (reference value: 1.40%); assay type: functional
[6] = system: DU-145; assay: Induction of apoptosis in human DU145 cells assessed as live cells at 500 nM after 48 hrs using Annexin-V and propidium iodide staining (reference value: 86%); assay type: functional
[7] = system: DU-145; assay: Induction of apoptosis in human DU145 cells assessed as live cells at 250 nM after 48 hrs using Annexin-V and propidium iodide staining (reference value: 86%); assay type: functional
[8] = system: DU-145; assay: Induction of apoptosis in human DU145 cells assessed as cell membrane blebbing at 125 nM after 48 hrs using acridine orange and ethidium bromide staining by fluorescence microscopic analysis; assay type: functional, cell-based; in short: as §2
[9] = system: MDA-MB-231; assay: Cytotoxicity against human MDA-MB-231 cells after 48 hrs by MTT assay; assay type: functional, cell-based; settings: MDA-MB-231, 48 h
[10] = system: DU-145; assay: Induction of apoptosis in human DU145 cells assessed as late apoptotic cells at 500 nM after 48 hrs by phase-contrast microscopic analysis; assay type: functional, cell-based; in short: as §1
[11] = system: DU-145; assay: Induction of apoptosis in human DU145 cells assessed as early apoptotic cells at 250 nM after 48 hrs using Annexin-V and propidium iodide staining (reference value: 1.40%); assay type: functional
[12] = Cytotoxicity against human RWPE1 cells after 48 hrs by MTT assay; assay type: cell-based; settings: RWPE-1, 48 h
[13] = system: DU-145; assay: Induction of apoptosis in human DU145 cells assessed as late apoptotic cells at 250 nM after 48 hrs using Annexin-V and propidium iodide staining (reference value: 9.32%); assay type: functional
[14] = system: DU-145; assay: Cell cycle arrest in human DU145 cells assessed as accumulation at S phase at 250 nM after 48 hrs by propidium iodide staining (reference value: 9.1%); assay type: functional
[15] = system: DU-145; assay: Cell cycle arrest in human DU145 cells assessed as accumulation at S phase at 125 nM after 48 hrs by propidium iodide staining (reference value: 9.1%); assay type: functional
[16] = system: DU-145; assay: Induction of apoptosis in human DU145 cells assessed as chromatin condensation at 125 nM after 48 hrs using acridine orange and ethidium bromide staining by fluorescence microscopic analysis; assay type: functional, cell-based; in short: as §2
[17] = system: DU-145; assay: Induction of apoptosis in human DU145 cells assessed as nuclear fragmentation at 125 to 500 nM after 48 hrs by phase-contrast microscopic analysis; assay type: functional, cell-based; in short: as §1
[18] = system: DU-145; assay: Induction of apoptosis in human DU145 cells assessed as destructive fragmentation of nuclei at 250 nM after 48 hrs using acridine orange and ethidium bromide staining by fluorescence microscopic analysis; assay type: functional, cell-based; in short: as §2
[19] = system: DU-145; assay: Induction of apoptosis in human DU145 cells assessed as chromatin condensation at 125 to 500 nM after 48 hrs by phase-contrast microscopic analysis; assay type: functional, cell-based; in short: as §1
[20] = system: DU-145; assay: Cell cycle arrest in human DU145 cells assessed as accumulation at G0/G1 phase at 125 nM after 48 hrs by propidium iodide staining (reference value: 43.5%); assay type: functional
[21] = system: DU-145; assay: Cell cycle arrest in human DU145 cells assessed as accumulation at G2/M phase at 250 nM after 48 hrs by propidium iodide staining (reference value: 22.5%); assay type: functional
[22] = Therapeutic index, ratio of IC50 for human RWPE1 cells to IC50 for human LNCAP cells; assay type: cell-based; settings: RWPE1 cells versus LNCAP cells, read-out: Ratio IC50
In short: (§3)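 Selectivity expressed as the fold by which the IC50 in normal prostate epithelial RWPE-1 cells exceeds the IC50 in the prostate cancer line (DU-145 or LNCaP).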

[23] = system: A549; assay: Cytotoxicity against human A549 cells after 48 hrs by MTT assay; assay type: functional, cell-based; settings: A549, 48 h
[24] = Therapeutic index, ratio of IC50 for human RWPE1 cells to IC50 for human DU145 cells; assay type: cell-based; settings: RWPE1 cells versus DU145 cells, read-out: Ratio IC50; in short: as §3
[25] = system: DU-145; assay: Induction of apoptosis in human DU145 cells assessed as late apoptotic cells at 500 nM after 48 hrs using Annexin-V and propidium iodide staining (reference value: 9.32%); assay type: functional
[26] = system: DU-145; assay: Induction of apoptosis in human DU145 cells assessed as dead cells at 250 nM after 48 hrs using Annexin-V and propidium iodide staining (reference value: 3.28%); assay type: functional
[27] = system: DU-145; assay: Induction of apoptosis in human DU145 cells assessed as live cells at 125 nM after 48 hrs using Annexin-V and propidium iodide staining (reference value: 86%); assay type: functional
[28] = system: LNCaP; assay: Cytotoxicity against human LNCAP cells after 48 hrs by MTT assay; assay type: functional, cell-based
[29] = system: DU-145; assay: Induction of apoptosis in human DU145 cells assessed as late apoptotic cells at 500 nM after 48 hrs using acridine orange and ethidium bromide staining by fluorescence microscopic analysis; assay type: functional, cell-based; in short: as §2
[30] = system: DU-145; assay: Induction of apoptosis in human DU145 cells assessed as formation of apoptotic bodies at 125 to 500 nM after 48 hrs by phase-contrast microscopic analysis; assay type: functional, cell-based; in short: as §1
[31] = system: DU-145; assay: Induction of apoptosis in human DU145 cells assessed as dead cells at 125 nM after 48 hrs using Annexin-V and propidium iodide staining (reference value: 3.28%); assay type: functional
[32] = system: DU-145; assay: Induction of apoptosis in human DU145 cells assessed as dead cells at 500 nM after 48 hrs using Annexin-V and propidium iodide staining (reference value: 3.28%); assay type: functional
[33] = system: DU-145; assay: Cytotoxicity against human DU145 cells after 48 hrs by MTT assay; assay type: functional, cell-based; settings: DU-145, 48 h
[34] = system: DU-145; assay: Induction of apoptosis in human DU145 cells assessed as early apoptotic cells at 125 nM after 48 hrs using Annexin-V and propidium iodide staining (reference value: 1.40%); assay type: functional
[35] = system: DU-145; assay: Induction of apoptosis in human DU145 cells assessed as horseshoe-shaped cells at 125 nM after 48 hrs using acridine orange and ethidium bromide staining by fluorescence microscopic analysis; assay type: functional, cell-based; in short: as §2
[36] = system: DU-145; assay: Induction of apoptosis in human DU145 cells assessed as late apoptotic cells at 125 nM after 48 hrs using Annexin-V and propidium iodide staining (reference value: 9.32%); assay type: functional
[37] = system: DU-145; assay: Induction of apoptosis in human DU145 cells assessed as cell membrane blebbing at 125 to 500 nM after 48 hrs by phase-contrast microscopic analysis; assay type: functional, cell-based; in short: as §1
[38] = Cytotoxicity against human HGC cells after 48 hrs by MTT assay; assay type: functional, cell-based
[39] = system: DU-145; assay: Cell cycle arrest in human DU145 cells assessed as accumulation at G0/G1 phase at 500 nM after 48 hrs by propidium iodide staining (reference value: 43.5%); assay type: functional
[40] = system: DU-145; assay: Cell cycle arrest in human DU145 cells assessed as accumulation at G0/G1 phase at 250 nM after 48 hrs by propidium iodide staining (reference value: 43.5%); assay type: functional
[41] = target: DNA topoisomerase 2-alpha (Homo sapiens) (UniProt P11388); assay: Inhibition of topoisomerase-2 (unknown origin) using kDNA assessed as increase of catenated kDNA level at 50 to 100 uM after 10 mins using ethidium bromide staining by agarose gel electrophoresis
DNA topoisomerase 2-alpha (Homo sapiens), sequence (P11388 whole entry): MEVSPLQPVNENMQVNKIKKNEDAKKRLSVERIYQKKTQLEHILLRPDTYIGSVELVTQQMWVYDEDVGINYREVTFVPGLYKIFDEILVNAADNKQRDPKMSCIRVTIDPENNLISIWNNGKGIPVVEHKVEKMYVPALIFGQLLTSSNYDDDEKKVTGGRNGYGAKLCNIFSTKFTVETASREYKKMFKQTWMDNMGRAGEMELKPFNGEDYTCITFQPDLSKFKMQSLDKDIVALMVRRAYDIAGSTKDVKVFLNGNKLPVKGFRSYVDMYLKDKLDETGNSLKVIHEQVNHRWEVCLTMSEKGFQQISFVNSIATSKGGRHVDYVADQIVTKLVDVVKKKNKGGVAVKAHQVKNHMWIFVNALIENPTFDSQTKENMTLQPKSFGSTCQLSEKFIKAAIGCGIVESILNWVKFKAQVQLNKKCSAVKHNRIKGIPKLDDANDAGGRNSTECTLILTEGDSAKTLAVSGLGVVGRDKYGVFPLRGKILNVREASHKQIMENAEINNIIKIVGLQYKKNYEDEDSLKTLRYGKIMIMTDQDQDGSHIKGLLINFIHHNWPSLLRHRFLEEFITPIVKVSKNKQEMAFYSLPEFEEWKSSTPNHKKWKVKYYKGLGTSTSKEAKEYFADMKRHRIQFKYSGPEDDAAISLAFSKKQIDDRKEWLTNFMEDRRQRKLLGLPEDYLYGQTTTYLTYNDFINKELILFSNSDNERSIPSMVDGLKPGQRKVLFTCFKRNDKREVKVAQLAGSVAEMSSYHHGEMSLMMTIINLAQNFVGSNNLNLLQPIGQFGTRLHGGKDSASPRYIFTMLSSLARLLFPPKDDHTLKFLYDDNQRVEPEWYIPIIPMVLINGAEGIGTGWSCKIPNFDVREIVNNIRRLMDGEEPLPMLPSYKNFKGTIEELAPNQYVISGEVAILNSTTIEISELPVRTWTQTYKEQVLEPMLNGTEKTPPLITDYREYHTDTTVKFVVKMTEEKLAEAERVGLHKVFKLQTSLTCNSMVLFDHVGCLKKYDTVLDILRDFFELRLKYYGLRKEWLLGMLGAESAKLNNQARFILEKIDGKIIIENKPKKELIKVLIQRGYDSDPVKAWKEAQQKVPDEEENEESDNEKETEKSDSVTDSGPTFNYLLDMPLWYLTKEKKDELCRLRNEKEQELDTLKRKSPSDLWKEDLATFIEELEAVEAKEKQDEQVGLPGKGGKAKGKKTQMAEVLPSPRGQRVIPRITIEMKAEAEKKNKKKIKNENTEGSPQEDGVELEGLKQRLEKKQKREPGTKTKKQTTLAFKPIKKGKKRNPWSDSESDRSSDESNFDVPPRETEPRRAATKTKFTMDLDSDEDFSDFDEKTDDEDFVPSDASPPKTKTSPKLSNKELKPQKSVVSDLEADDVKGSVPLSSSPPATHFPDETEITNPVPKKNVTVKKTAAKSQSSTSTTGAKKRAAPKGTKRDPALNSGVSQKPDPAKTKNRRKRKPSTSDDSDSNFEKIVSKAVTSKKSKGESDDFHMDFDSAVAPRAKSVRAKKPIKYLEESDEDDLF
In short: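 Topoisomerase II drug screening kit, with catenated DNA incubated with topoisomerase II (5 units) and test agent at 50 or 100 µM. Etoposide at 100 µM serves as standard. Products resolved on gel: catenated DNA is retained in the wells, and nicked/relaxed circular and linear forms are distinguished.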

[42] = system: DU-145; assay: Cell cycle arrest in human DU145 cells assessed as accumulation at G2/M phase at 125 nM after 48 hrs by propidium iodide staining (reference value: 22.5%); assay type: functional
[43] = system: DU-145; assay: Cell cycle arrest in human DU145 cells assessed as accumulation at S phase at 500 nM after 48 hrs by propidium iodide staining (reference value: 9.1%); assay type: functional

With `COc1ccc(NC(=S)N[C@@H]2c3cc4c(cc3[C@@H](c3cc(OC)c(OC)c(OC)c3)[C@H]3C(=O)OC[C@@H]32)OCO4)cc1` as the compound, how does the Activity [1] read?
Its Activity is 41.7%.

And the Activity [2]?
The Activity was “Active”.

What about the Activity [3] of the same compound?
Its Activity is “Active”.

And the Activity [4]?
The Activity was “Active”.

And the Activity [5]?
The Activity was 44.38%.

And the Activity [6]?
The Activity was 27.87%.

What about the Activity [7] of the same compound?
The Activity was 59.8%.

What about the Activity [8] of the same compound?
The Activity was “Active”.

What about the pIC50 [9] of the same compound?
Its pIC50 is 4.74.

And the Activity [10]?
Its Activity is “Active”.

What about the Activity [11] of the same compound?
Its Activity is 15.35%.

And the pIC50 [12]?
Its pIC50 is 4.39.

And the Activity [13]?
The Activity was 22.55%.

What about the Activity [14] of the same compound?
Its Activity is 30.8%.

And the Activity [15]?
The Activity was 19.5%.

What about the Activity [16] of the same compound?
Its Activity is “Active”.

What about the Activity [17] of the same compound?
Its Activity is “Active”.

What about the Activity [18] of the same compound?
The Activity was “Active”.

What about the Activity [19] of the same compound?
The Activity was “Active”.

What about the Activity [20] of the same compound?
The Activity was 33.5%.

And the Activity [21]?
Its Activity is 26.3%.

And the selectivity ratio [22]?
Its selectivity ratio is 2.3.

And the pIC50 [23]?
The pIC50 was 4.42.

And the selectivity ratio [24]?
Its selectivity ratio is 81.7.

What about the Activity [25] of the same compound?
Its Activity is 26.68%.

What about the Activity [26] of the same compound?
The Activity was 2.3%.

What about the Activity [27] of the same compound?
The Activity was 74.57%.

And the pIC50 [28]?
The pIC50 was 4.76.

What about the Activity [29] of the same compound?
The Activity was “Active”.

And the Activity [30]?
Its Activity is “Active”.

And the Activity [31]?
Its Activity is 3.38%.

And the Activity [32]?
The Activity was 1.07%.

What about the pIC50 [33] of the same compound?
The pIC50 was 6.30.

What about the Activity [34] of the same compound?
Its Activity is 5.31%.

What about the Activity [35] of the same compound?
The Activity was “Active”.

What about the Activity [36] of the same compound?
The Activity was 16.75%.

What about the Activity [37] of the same compound?
Its Activity is “Active”.

What about the pIC50 [38] of the same compound?
The pIC50 was 5.41.

And the Activity [39]?
Its Activity is 27.8%.

And the Activity [40]?
Its Activity is 28.4%.

What about the inhibition [41] of the same compound?
Its inhibition is “Active”.

What about the Activity [42] of the same compound?
Its Activity is 27.9%.

What about the Activity [43] of the same compound?
The Activity was 14.8%.
